Hits are enriched below; roughly 0.84% of the tested compounds scored in any of these assays.
DDE Tn6 FP inh – inhibitors of Tn6 peptide binding to human fibrin DD(E). P02675. AID 720509. 370,000 tested, 0.21% active. inhibition, % at 8.3 µM. Fibrin DD(E) TRITC-Tn6 fluorescence polarization displacement;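 active = inhibition above a per-campaign cutoff: mean of compounds within control limits plus 3 SD, cut at about 15% in these data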;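 also: 0% = median of all compound wells on the plate and 100% = blocking peptide control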
Target sequence (P02675 whole entry, looked up): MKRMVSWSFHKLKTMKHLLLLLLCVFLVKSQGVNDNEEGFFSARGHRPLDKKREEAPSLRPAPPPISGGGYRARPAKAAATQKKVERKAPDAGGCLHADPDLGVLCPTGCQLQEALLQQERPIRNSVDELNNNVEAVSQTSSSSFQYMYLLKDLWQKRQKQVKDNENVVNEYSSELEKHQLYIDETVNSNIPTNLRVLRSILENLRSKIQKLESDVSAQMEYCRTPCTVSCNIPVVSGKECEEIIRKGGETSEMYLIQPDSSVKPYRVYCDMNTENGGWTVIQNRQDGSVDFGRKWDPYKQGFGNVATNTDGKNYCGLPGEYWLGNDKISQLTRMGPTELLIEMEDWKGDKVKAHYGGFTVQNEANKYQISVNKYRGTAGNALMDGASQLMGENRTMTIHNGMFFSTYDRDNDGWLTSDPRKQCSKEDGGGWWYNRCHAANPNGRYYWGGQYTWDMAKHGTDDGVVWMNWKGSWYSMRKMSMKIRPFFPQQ
Tn7 DDE FP – inhibitors of Tn7 peptide binding to human fibrin DD(E) | P02675 | FP displacement of FITC-Tn7 peptide from fibrin DD(E); 0% = median of compound wells per plate | inhibition, % at 8.3 µM | 370,000 tested, 0.13% active | AID 720508;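 active = inhibition above the mean of compounds falling within the control limits plus 3 SD of them, cut at about 14% in these data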;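 also: 0% = plate median of compound wells and 100% = 10 µM Aha-Tn7 peptide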
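assay system = human clot-derived fibrin DD(E) complex | quantity = Fibrin-DD(E) at 2 µM final | timing = 10 min preincubation, 3 h with tracer, room temperature | signal = fluorescence polarization | measure = percent inhibition | benchmarks = high control wells with 10 µM unlabelled Aha-Tn7 peptide (full inhibition) | replicates = singlicate testing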
MT1-MMP act inh – blocks activation of human MT1-MMP. P50281. HT1080 RFP-PRO-GFP cells, GFP/RFP ratio fluorescence, overnight; percent of plate control window, DMSO zero. GFP/RFP ratio change, % at 20 µM. 360,000 tested, 0.061% active. AID 651647;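 active = GFP/RFP ratio change of at least 30% with cell ATP level not reduced by more than half and red fluorescence within 50% of control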
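Assay system: HT1080 cells carrying an RFP-PRO-GFP reporter | Dosing: Single dose of 20 µM compound, 1% DMSO final | Incubation: Cells overnight before dosing, compound overnight, 37 °C, 5% CO2 | Evaluation: GFP/RFP fluorescence ratio | Control set: DMSO and RFP-L50D-GFP cell wells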
SKN-1 block – blocks SKN-1 activity in C. elegans | C. elegans VP596 Pgst-4::GFP/RFP ratio, acrylamide-induced, 24 h | inhibition, % at 21.8 µM | 360,000 tested, 0.49% active | AID 624304;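 active = interference check ratio from 0.5 to 1.5 plus GFP to RFP signal ratio inhibition reaching or exceeding a fixed threshold, cut at about 30% in these data, passing the limit was not always enough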
DDE Tn6 FP ctr – counter-screen for inhibitors of Tn6 peptide binding to fibrin DD(E); 680 tested, 2% active; TRITC-Tn6 fluorescence polarization displacement; 0% = median of compound wells, not DMSO; shares compounds with DDE Tn6 FP inh; inhibition, % at 8.3 µM;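 active = inhibition above the mean of test compounds lying between the control limits plus 3 SD of those, cut at about 14% in these data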;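 also: 0% = median of compound wells and 100% = wells with Aha-Tn7 blocking peptide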
Tn6 DDE conf – confirmation of inhibitors of Tn6 binding to human fibrin DD(E); 680 tested, 10% active; inhibition, % at 8.3 µM; shares compounds with DDE Tn6 FP inh; FP displacement of TRITC-Tn6 peptide from DD(E); 0% = per-plate median of test wells;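 active = inhibition above the mean of compounds lying within the control limits plus 3 SD, cut at about 16% in these data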;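 also: 100% = high control wells holding a competing inhibitor peptide at 10 µM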
An asterisk follows results filed as active; · = no result given; + = active, no number.

SMILES	DDE Tn6 FP inh	Tn7 DDE FP	MT1-MMP act inh	SKN-1 block	DDE Tn6 FP ctr	Tn6 DDE conf
Cc1cc2c(cc3c(=O)n(CC(=O)NCCCN4CC(C)CC(C)C4)ncn32)s1 (stereo not given)	4	-1	2	-4	·	·
O=C(Nc1cnccn1)Nc1cccc(Cl)c1Cl	-1	2	-7	15	·	·
CCCCn1c(O)c(C(CC)=Nc2ccc3c(c2)CCC3)c(=O)[nH]c1=O	17*	1	-3	4	2	-2
C=CCn1c(-c2ccc(F)cc2)n[nH]c1=S	16*	-3	2	4	-2	-21
CCOC(=O)c1cccc(NC(=O)CN(C)S(=O)(=O)c2cc(OC)ccc2OC)c1	3	7	·	·	·	·
COC(=O)C1CN(Cc2cn(Cc3ccc(C)cc3)nn2)CCS(=O)(=O)N1Cc1ccc(C)cc1 (stereo not given)	4	-6	·	·	·	·
Cc1c(Cc2ccccc2)c(=O)oc2cc(OCC(=O)N3CCC(C(N)=O)CC3)ccc12	18*	5	-1	-8	1	2
COc1ccc(OCC(=O)Nc2cc3c(cc2C(=O)O)OCCCO3)cc1	17*	7	1	2	5	1
CCCCCOCC1CC(C/C(C)=N/NC(N)=S)C(=O)O1 (stereo not given)	15*	10	-1	-2	-1	-11
C[C@H]1C(C(=O)N(C)C2CCCCC2)=Cc2c(n(-c3ccc(F)cc3)c(=O)n2CCCOc2ccccc2)C=C1c1ccccc1	-4	0	·	·	·	·
O=C(N/N=C/c1cccc2ccccc12)c1cc2ccccc2o1	-3	2	-1	2	·	·
O=C(Nc1nc2c(Br)cccc2s1)c1ccc2c(c1)OCCO2	38*	-3	·	·	3	-9
CC(=NNC(=S)N1CCN(c2ccccn2)CC1)c1nccs1	·	·	25	0	·	·
CCN1CC=C2C(C1)C(c1ccc(Cl)s1)C(C#N)=C(N)C2(C#N)C#N (stereo not given)	16*	3	-167	-16	-2	-3
CCN(CC)c1ccc2nc3ccc(N)cc3[n+](-c3ccccc3)c2c1	+	2	70	89	-1	93*
COc1cccc(C(c2sc3ncnn3c2O)N2CCc3ccccc3C2)c1 (stereo not given)	0	-11	1	-6	·	·
COC(=O)[C@]12C[C@H](CC(=O)NCCC(C)C)C(=O)N(Cc3ccc(Cl)cc3Cl)C1=C[C@H](C1CCCC1)O[C@@H]2C	-6	-9	·	·	·	·
CC1CCCN(CCCNC(=O)c2ccc3c(c2)N(Cc2cccc(Cl)c2)C(=O)c2ccccc2S3=O)C1 (stereo not given)	16*	5	-1	9	-2	-5
O=C(NN=Cc1cccc(OCc2ccccc2)c1)c1cc(-c2ccc(Cl)cc2)n[nH]1	22*	-4	·	·	2	-1
Cc1cc(C)nc(/N=C(\N)Nc2ccc(C(C)C)cc2)n1	-2	5	2	2	·	·
Cc1nn(-c2ccccc2)cc1C(c1c(N)[nH]c(=S)[nH]c1=O)c1c(N)[nH]c(=S)[nH]c1=O	15*	1	2	-4	-7	-28
NC(=O)CC(NC(=O)c1ccccc1)c1ccc(NCCN2CCCCC2)c([N+](=O)[O-])c1 (stereo not given)	10	-6	1	12	·	·
CCOc1ccc(CC(=O)NCc2ccc3c(c2)cc(C)n3C)cc1	45*	2	18	37	3	0
O=S(=O)(c1ccc(F)cc1)N1CN(Cc2ccco2)c2nc3ccccc3nc21	36*	-2	-54	30	-6	-3
Oc1c(N=Nc2ccc(F)cc2)ccc2ccccc12	-4	1	23	73	·	·
SMILES	DDE Tn6 FP inh	Tn7 DDE FP	MT1-MMP act inh	SKN-1 block	DDE Tn6 FP ctr	Tn6 DDE conf
CCOC(=O)c1sc(N(Cc2ccccc2)C(=O)COC(=O)c2ccc(O)cc2)nc1C	27*	6	-6	4	9	-3
CN(C)/C=C1\SC(=S)N(c2ccc(Br)cc2)C1=O	36*	7	-33	76	4	32*
COC(=O)C[C@H]1CC[C@H]2[C@H](COc3ccc(NC(=O)c4ccccc4F)cc3C(=O)N2C)O1	-1	0	·	·	·	·
CN(C)c1ccc2nc3ccc(=O)cc-3sc2c1	146*	3	6	86	-7	70*
Clc1ccc2nc3c4ccccc4cnn3c2c1	5	2	-1	31	·	·
O=C(O)c1cn(-c2ccc(N3CCCC3)c(F)c2)c2c(F)c(F)c(F)cc2c1=O	18*	1	-8	0	-2	-4

Screening data: PubChem BioAssay, several laboratories
